Reference: ChEMBL document CHEMBL1148736, “N-Acylthiadiazolines, a new class of liver X receptor agonists with selectivity for LXRbeta” (J Med Chem, 2007)
Active and inactive are the calls of the source. The rule behind the calls is not given here.

Columns and labels:
Hepatocyte = assay: Induction on FAS gene expression in human primary hepatocytes at 1 uM; format: functional, cell-based
Procedure, shortened: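 Primary human hepatocytes treated with 1 µM compound; FAS mRNA measured by TaqMan-based qRT-PCR.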

Macrophage [1] = assay: Induction of ABCA1 gene expression in LXRalpha deficient mouse macrophages; format: functional, cell-based
Procedure, shortened: (§1)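 Thioglycollate-elicited peritoneal macrophages from LXR-null mice, plated 24 h. Treated as for THP-1 without PMA: 2% lipoprotein-deficient serum medium, compound in DMSO for 24 h. ABCA1 mRNA by TaqMan qRT-PCR with 36B4 control, fold vs DMSO. Two concentrations used.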

[2] = target: T1, Oxysterols receptor LXR-alpha (Homo sapiens, UniProt Q13133); assay: Activity at human LXRalpha by Gal4 transactivation assay
T1 sequence (Q13133 whole entry): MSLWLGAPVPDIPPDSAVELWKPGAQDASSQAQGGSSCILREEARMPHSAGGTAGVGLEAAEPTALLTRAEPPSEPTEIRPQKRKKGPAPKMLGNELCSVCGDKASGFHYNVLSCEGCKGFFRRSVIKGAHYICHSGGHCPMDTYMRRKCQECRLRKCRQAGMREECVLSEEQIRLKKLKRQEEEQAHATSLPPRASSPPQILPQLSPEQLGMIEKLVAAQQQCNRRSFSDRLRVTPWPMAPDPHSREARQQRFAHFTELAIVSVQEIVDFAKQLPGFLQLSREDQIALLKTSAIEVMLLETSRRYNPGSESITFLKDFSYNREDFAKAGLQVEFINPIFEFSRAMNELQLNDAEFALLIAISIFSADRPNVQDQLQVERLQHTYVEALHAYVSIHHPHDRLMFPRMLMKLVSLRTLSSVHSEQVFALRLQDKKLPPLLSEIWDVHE
Procedure, shortened: (§2)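 GAL4 DBD fused to hLXRα or hLXRβ LBD in pcDNA3, co-transfected into HepG2 with luciferase reporter. Cells in DMEM with 10% lipoprotein-deficient FBS, 7.5 µM lovastatin, 100 µM mevalonic acid. Ligand added 24 h post-transfection as 11-point curves from 10 µM; luciferase read after 16 h. Run in quadruplicate. %E = max fold induction vs max fold induction of reference dual agonist in same experiment.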

[3] = target: T2, Oxysterols receptor LXR-alpha (Homo sapiens) (UniProt Q13133); assay: Displacement of [3H]T-0901317 from GAL-linked human LXRalpha expressed in THP1 cells at 20 uM by SPA relative to GW-3965; format: cell-based; settings: THP-1
T2 sequence (whole entry): T1 sequence (Q13133 whole entry)
Procedure, shortened: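 Scintillation proximity displacement with His-tagged hLXRα or hLXRβ LBD (200 ng/well) and 30 nM [3H]T0901317. Beads 0.2 mg/well in phosphate buffer with EDTA, NaCl, DTT, CHAPS, 10% glycerol. 12-point curves from 20 µM; shaken 3 h at room temperature. No-competitor wells = 100% binding; nonspecific binding without protein. Efficacy = maximal displacement relative to reference dual agonist.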

[4] = Stability in human liver microsomes at 1 uM after 30 mins; format: ADME, Microsome; settings: read-out: Stability
Procedure, shortened: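 Incubated at 1 µM with human liver microsomes; percent parent remaining measured at 30 min.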

HepG2 = assay: Increase in FAS gene expression in HepG2 cells at 10 uM relative to GW-3965; format: functional, Homo sapiens
[5] = target: T3, Oxysterols receptor LXR-beta (Homo sapiens) (UniProt P55055); assay: Activity at human LXRbeta by Gal4 transactivation assay relative to GW-3965; procedure, shortened: as §2
T3 sequence (whole entry): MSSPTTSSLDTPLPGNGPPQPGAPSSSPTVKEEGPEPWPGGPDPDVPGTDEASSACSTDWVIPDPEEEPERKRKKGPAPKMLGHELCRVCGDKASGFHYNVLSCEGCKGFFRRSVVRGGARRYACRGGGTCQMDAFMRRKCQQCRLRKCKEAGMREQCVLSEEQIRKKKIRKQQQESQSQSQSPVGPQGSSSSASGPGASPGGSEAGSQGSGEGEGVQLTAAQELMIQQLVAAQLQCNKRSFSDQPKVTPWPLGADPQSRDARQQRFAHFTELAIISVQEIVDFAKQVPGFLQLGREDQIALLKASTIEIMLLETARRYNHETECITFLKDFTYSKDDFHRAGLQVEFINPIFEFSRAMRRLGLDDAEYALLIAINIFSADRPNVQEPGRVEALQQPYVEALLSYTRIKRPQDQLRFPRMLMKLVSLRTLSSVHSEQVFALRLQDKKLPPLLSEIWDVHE

[6] = target: T4, Vitamin D3 receptor (Homo sapiens) (UniProt P11473); assay: Activity at VDR by cell based assay; format: functional
T4 sequence (whole entry): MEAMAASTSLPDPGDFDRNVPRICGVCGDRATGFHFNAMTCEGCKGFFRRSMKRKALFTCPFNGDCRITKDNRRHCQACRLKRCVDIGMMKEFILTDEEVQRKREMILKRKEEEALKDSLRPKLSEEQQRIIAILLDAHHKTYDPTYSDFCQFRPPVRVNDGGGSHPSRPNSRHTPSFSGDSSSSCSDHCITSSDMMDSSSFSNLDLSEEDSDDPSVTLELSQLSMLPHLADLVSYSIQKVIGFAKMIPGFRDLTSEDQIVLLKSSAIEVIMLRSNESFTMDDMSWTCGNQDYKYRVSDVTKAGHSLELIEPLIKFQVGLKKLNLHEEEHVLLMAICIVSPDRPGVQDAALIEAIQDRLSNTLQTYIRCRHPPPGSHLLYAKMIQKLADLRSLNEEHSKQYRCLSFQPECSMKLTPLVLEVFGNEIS

[7] = target: T5, Oxysterols receptor LXR-beta (Homo sapiens, UniProt P55055); assay: Agonist activity at GAL-linked human LXRbeta expressed in THP1 cells assessed as stimulation of co-activator recruitment by FRET assay; format: functional
T5 sequence (P55055 whole entry): T3 sequence (whole entry)
Procedure, shortened: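 Cell-free TR-FRET coactivator recruitment: 20 nM His-tagged hLXRα or hLXRβ, 300 nM biotinylated SRC-1 peptide, Eu-anti-His antibody, APC-streptavidin. 12-point curves from 20 µM; 1 h at 37 °C. Duplicate. %E = maximal coactivator recruitment relative to reference dual agonist in same experiment.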

[8] = AUC in C57BL/6 mouse at 20 mg/kg, po; format: ADME, organism-based; set-up: dose 20 mg/kg, route oral; settings: plasma
Procedure, shortened: (§3)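 Mouse PK study, IV and PO; compound formulated at 2.5 mg/mL in PEG300/Tween 80 (4:1). IV dose 5 mpk (AUC, Cmax, clearance, Vss); oral dose 20 mpk (AUC, Cmax, bioavailability, t1/2).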

[9] = target: T2, Oxysterols receptor LXR-alpha (Homo sapiens); assay: Activity at human LXRalpha by Gal4 transactivation assay relative to GW-3965; procedure, shortened: as §2
Macrophage [10] = assay: Induction of ABCA1 gene expression in LXRalpha and LXRbeta deficient mouse macrophages; format: functional, cell-based; procedure, shortened: as §1
[11] = Bioavailability in C57BL/6 mouse at 20 mg/kg, po; format: ADME, organism-based; settings: in vivo; procedure, shortened: as §3
[12] = Half life in C57BL/6 mouse at 20 mg/kg, po; format: ADME, organism-based; set-up: dose 20 mg/kg, route oral; settings: in vivo; procedure, shortened: as §3
[13] = target: T5, Oxysterols receptor LXR-beta; assay: Activity at human LXRbeta by Gal4 transactivation assay; procedure, shortened: as §2

- EC50 [2]: 608 nM
- Efficacy [3]: 52%
- remaining at 0.5 h, 1 µM [4]: 70%
- Efficacy [5]: 82%
- Activity [6]: inactive
- EC50 [7]: 250 nM
- AUC [8]: 7920 ng·h/mL
- Efficacy [9]: 19%
- bioavailability [11]: 28%
- half-life [12]: 402 min
- EC50 [13]: 98 nM
SMILES: COc1cccc(C2SC(c3ccc(Cl)cc3)=NN2C(=O)c2c(F)cc(F)cc2F)c1OC (racemic)
- Activity (Hepatocyte): inactive
- Activity (Macrophage [1]): Active
- Activity (HepG2): 33%
- Activity (Macrophage [10]): inactive
